Bioassay records from PubChem BioAssay.
DENV2 CPE rescue: DENV2-induced cell death inhibition. DENV2-infected cells, cytopathic effect rescue, plate reader. CPE inhibition, % at 9.99 µM. 350,000 tested, 1.7% active; in the data active means CPE inhibition above about 20%, passing the limit was not always enough; inconclusive means no clear call, values can overlap the other calls; tested in BHK-21 cells;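 further: 0% = median of neutral control wells and 100% = median of positive control wells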
PglD inh: blocks C. jejuni PglD acetyltransferase activity; purified PglD enzyme, DTNB colorimetric CoA detection; inhibition, % at 12.5 µM; 360,000 tested, 0.098% active; AID 602405; in the data active means inhibition above about 16%, passing the limit was not always enough; inconclusive means no clear call, values can overlap the other calls
PGC1a acetyl inh: modulators of PGC1a acetylation. U2OS PGC1a acetylation, AlphaScreen anti-acetyl-lysine; with virally co-expressed GCN5 acetyltransferase. inhibition, % at 15.6 µM. 350,000 tested, 0.17% active. AID 651687;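 active means every replicate shows inhibition of at least 40%; inconclusive means mean inhibition at least 40% but some replicate below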;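 further: 0% = neutral control wells and 100% = positive control wells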
HIV Env fusion: inhibitors of HIV Env-mediated cell fusion; HeLa-JRFL Env/CEM21 cell fusion, luciferase; inhibition, % at 12.3 µM; 360,000 tested, 1.1% active; AID 651610;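 active means mean replicate inhibition score of at least 50 and every replicate individually at or above 50; inconclusive means only one of the two criteria met; inactive means mean below 50 and not all replicates reaching 50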;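 further: 0% = plate neutral controls and 100% = maraviroc near 300 nM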
FN deposit inh: fibronectin deposition inhibition. AH1F fibroblasts, Alexa488-fibronectin deposition fluorescence, overnight. inhibition, % at 12.6 µM. 350,000 tested, 0.086% active. AID 743247;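 active means mean inhibition across replicates of 30% or more, regardless of how many single replicates reach that level; inconclusive means mean under 30% yet at least half of replicates reach 30%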;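 further: positive control wells lacked labelled fibronectin entirely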
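Material: AH1F fibroblast monolayer depositing Alexa488-labelled fibronectin into matrix | Input: 10000 AH1F cells/well | Medium: DMEM plus 2% serum, read in PBS | Reagent: Alexa488-fibronectin, 24 nM final in well | Compound dosing: One dose per compound, pinned | Schedule: 1 h adhesion, overnight exposure | Measured by: Fluorescence at 485 nm excitation, 525 nm emission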
Ecoli rRNA inh: inhibits bacterial ribosomal RNA function over humanized ribosomes; 350,000 tested, 1.6% active; AID 720706; E. coli WT GFP vs humanized-ribosome RFP mutants, fluorescence, 24 h; hits give low values; DMSO median 0, no signal -100; GFP signal change (wild-type ribosome), % (test concentration not listed);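 active means significant combined selectivity score with lowered wild-type GFP, culture density cut under 30%, mutant RFP and density less affected; inactive means any of these conditions unmet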
Numbers without * were called inactive; ? = inconclusive; / = no result given; ! = not active in a repeat; [ ] = another dose, or the depositor's remark. Only some compounds are listed: those with a hit (about 3.5% of all), similar ones and a draw of the others.

SMILES | DENV2 CPE rescue | PglD inh | PGC1a acetyl inh | HIV Env fusion | FN deposit inh | Ecoli rRNA inh
C[C@H](CO)N1C[C@H](C)[C@H](CN(C)Cc2ccncc2)Oc2c(NS(=O)(=O)c3ccccc3)cccc2C1=O | 4 | -3 | -11 | 11[16.7 µM] | / | 2
O=C(Nc1cc(C(F)(F)F)ccc1F)C1Cc2c(-c3ccccc3Oc3ccccc3)ccnc2O1 (stereo not drawn) | 6 | -2 | / | 79* | -8 | 8
CCCN(C)C[C@H]1Oc2ncc(C#CC3(O)CCCC3)cc2C(=O)N([C@H](C)CO)C[C@H]1C | 27* | 1 | 2 | -1[16.7 µM] | 0 | 7
CC(C)NC(=O)N(C)C[C@@H]1OCCCC[C@@H](C)Oc2ccc(NC(=O)Nc3ccc(F)cc3)cc2C(=O)N([C@H](C)CO)C[C@@H]1C | 48*! | -1 | 9 | 18[16.7 µM] | -1 | 1
CCN(CC)CC#CCC(C)(c1ccccc1)c1ccccc1 | / | 1 | -38 | 65* | 3 | /
O=C(Cc1ccccn1)NCC[C@@H]1CC[C@H](NC(=O)c2ccccc2F)[C@H](CO)O1 | -6 | -1 | 2 | -5[16.7 µM] | 14 | 5
CO[C@H]1CN(C)C(=O)c2cc(NC(=O)C3CCCC3)ccc2OC[C@H](C)N(C(C)=O)C[C@@H]1C | / | 3 | -1 | 8[16.7 µM] | -8 | 1
COCCNc1ncnc2c1ncn2[C@H]1CN(Cc2ccc(F)cc2)C[C@@H](CO)O1 | 40* | -1 | / | -4 | 4 | /
COc1ccc(-c2cc(C(=O)NCc3ccc(C(F)(F)F)cc3)[nH]n2)c(C)c1 | -8 | -1 | 4 | 9 | 4 | -20*
O=C(N[C@@H]1CC[C@@H](CCNS(=O)(=O)c2cccc(Cl)c2)O[C@H]1CO)c1ccccc1 | 77* | 2 | 1 | 0[16.7 µM] | / | -3
Cc1noc(C)c1NC(=O)N(C)C[C@H]1Oc2c(NC(=O)c3ccc(-c4nccs4)cc3)cccc2C(=O)N([C@@H](C)CO)C[C@H]1C | 24* | 2 | -4 | / | -6 | 2
Cc1ccc(S(=O)(=O)N/N=C/c2ccc(O)cc2O)cc1[N+](=O)[O-] | 1 | 2 | -5 | -6 | -4 | 3
C[C@H](CO)N1C[C@H](C)[C@H](CN(C)Cc2ccncc2)OCCCC[C@H](C)Oc2ccc(NS(C)(=O)=O)cc2C1=O | / | / | 1 | -5[16.7 µM] | / | -1
CC(C)NC(=O)N(C)C[C@@H]1Oc2c(NC(=O)c3ccc(-c4nccs4)cc3)cccc2C(=O)N([C@@H](C)CO)C[C@@H]1C | 8 | 4 | -6 | 14[16.7 µM] | / | -4
O=[N+]([O-])c1ccc(CS(=O)c2ccccc2)cc1 (stereo not drawn) | 4 | / | / | 7 | / | /
COc1ccc(-c2csc3ncnc(NCCN4CCOCC4)c23)cc1 | / | -3 | 33 | / | / | /
COCC(=O)Nc1ccc2c(c1)C(=O)N(C)[C@@H]1CC[C@H](CC(=O)NCCc3ccncc3)O[C@H]1CO2 | -1 | -1 | 2 | / | -6 | 2
CCCNC(=O)c1cc2c(c(-c3cccc(-c4ccc(C#N)cc4)c3)n1)[C@H](CCO)N(C(=O)CC)C2 | -2 | / | -4 | / | 2 | -6
CCC(C)(C)n1nnnc1C(c1cccnc1)N1CCC(Cc2ccccc2)CC1 (stereo not drawn) | -3 | / | / | 13 | -5 | -33*
CC(=C/c1ccccc1)/C=N/NC(=O)c1nnn(-c2nonc2N)c1CN1CCC(C)CC1 | 3 | -1 | / | 22 | -3 | 0
O=C(C[C@H]1CC[C@H](NC(=O)c2ccc3c(c2)OCO3)[C@@H](CO)O1)NCc1ccc(F)cc1 | 9 | 3 | 11 | 40[16.7 µM] | / | -1
CN(C)C(=O)C[C@@H]1C[C@H]2c3cc(NS(=O)(=O)c4ccc(F)cc4)ccc3O[C@H]2[C@H](CO)O1 | 13 | 7 | 7 | 90*[16.7 µM] | -6 | 1
CCOC(=O)C1CN(S(=O)(=O)c2ccc(Cl)cc2)c2cc(S(=O)(=O)CC)ccc2O1 (stereo not drawn) | 2 | / | -2 | 6 | -12 | 13
C[C@@H]1CN(C)C(=O)Cc2cc([N+](=O)[O-])ccc2O[C@H]1CN(C)C(=O)OC(C)(C)C | / | / | / | / | -22 | 0
Cc1cc(N2CCN(Cc3ccccc3)CC2)n2nc(C)c(-c3ccccc3)c2n1 | / | -6 | 5 | 63* | 2 | /
SMILES | DENV2 CPE rescue | PglD inh | PGC1a acetyl inh | HIV Env fusion | FN deposit inh | Ecoli rRNA inh
COc1ccc(C(c2sc3ncnn3c2O)N2CC(C)OC(C)C2)cc1OC (stereo not drawn) | 75* | 2 | / | 25 | 3 | 1
COc1ccc2c3c([nH]c2c1)[C@@H](CO)N(C(=O)Nc1ccc(F)cc1)CC31CN(C(=O)c2ccccn2)C1 | 11 | / | -7 | / | -2 | 1
CC(C)CC#Cc1ccc2c(c1)O[C@@H](CN(C)C(=O)C1CCCCC1)[C@H](C)CN([C@@H](C)CO)S2(=O)=O | 3 | 0 | 2 | 57*[16.7 µM] | 3 | -2
CC(C)(C)c1ccc(OCCC(=O)OCC(=O)NCc2ccccc2)cc1 | 9 | -3 | / | 13 | -2 | -34*
Cc1ccc(SC(c2ccccc2)C(Cn2cncn2)C(=O)c2ccccc2)cc1 (stereo not drawn) | / | 5 | -5 | / | / | /
CN(C)C(=O)c1ccc(-c2ccccc2[C@H]2[C@@H](C#N)N(C(=O)C3CCC3)[C@H]2CO)cc1 | 24* | / | -5 | / | -4 | 1
C[C@@H]1CN([C@@H](C)CO)C(=O)c2c(c3ccccc3n2C)-c2ccccc2CO[C@@H]1CN(C)S(=O)(=O)c1ccc(C#N)cc1 | 0 | 0 | -1 | / | 0 | 0
O=C(C1CCCC1)N1CC2(C1)[C@@H](c1ccccc1)[C@@H](CO)N2CC1CC1 | 0 | / | / | / | -1 | 1
O=C(N[C@@H]1CC[C@@H](CCNS(=O)(=O)c2ccccc2)O[C@H]1CO)c1cccnc1 | 32* | 2 | -3 | 7[16.7 µM] | / | -2
Cc1noc(C)c1S(=O)(=O)Nc1cccc2c1O[C@@H](CN(C)S(=O)(=O)c1ccc(Cl)cc1)[C@@H](C)CN([C@H](C)CO)C2=O | 4 | -2 | 3 | / | 1 | -6
COC(=O)C[C@@H]1CC[C@@H]2[C@@H](COc3ccc(NC(=O)c4ccc(C(F)(F)F)cc4)cc3C(=O)N2C)O1 | -17 | 0 | 0 | / | 1 | -2
CCC(=O)N(C)C[C@@H]1Oc2cc(C#Cc3ccccc3)ccc2S(=O)(=O)N([C@H](C)CO)C[C@H]1C | 12 | 0 | 7 | 66*[16.7 µM] | 7 | -21
CCS(=O)(=O)N1[C@@H](CO)[C@H](c2ccccc2)C12CN(C(=O)C1CCCC1)C2 | 5 | / | / | / | -8 | 4
Cc1ccccc1OCCNC(=O)c1ccccc1Sc1ccccc1C#N | / | 4 | 1 | / | / | /
COCC(=O)Nc1ccc2c(c1)OC[C@H](C)NC[C@@H](C)[C@@H](OC)CN(C)C2=O | 24* | -2 | / | -9[16.7 µM] | -4 | 0
